This note sets out measurements from PubChem BioAssay AID602268 (Broad Institute, 2012).

The subject of assay [1] is NIH3T3-HGL HSE-luciferase, MG132-induced, luminescence 8 h. Kind of assay: decrease of HSF-1-responsive luciferase luminescence – cell-based, NIH3T3, dry powder samples, dose response (AID 602268). In outline:
(§1)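 Assay system – NIH3T3-HGL cells, HSE-controlled luciferase reporter · Timing – 24 h cell seeding, 30 min compound pretreatment, 8 h MG132 · Medium – Opti-MEM with 2.5% FBS · Technique – Steady-Glo luminescence of luciferase · Reagent – MG132 at 2.5 µM final · Control set – Didemnin B 400 nM as positive control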

Assay in assay [2]: as above
The settings on record: NIH3T3-HGL HSE-luciferase, MG132-induced, luminescence 8 h; at 26 µM (top of the series). The method in brief:
as §1

Where “and” joins values, the source holds several entries; their conditions need not be identical. Equal values may be shown once. Calls of active or inactive are those of the source.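 How the source made its calls: active means compounds lowering reporter light with a fitted half-maximal dose no more than twice the top dose tested; inconclusive means flat curve at 30 to 70% inhibition, or poor fit; inactive means the rest.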

As for `O=C1C=C(NCCN2CCOCC2)C(=O)c2cnccc21`, in assay [1], the AC50 was 2.37 µM.

Regarding `Oc1ccc(Br)cc1/C=N/Nc1ccccn1`, the AC50 in assay [1] was 1.72 µM.

`O=C(CCl)N1CCCC1c1ccc2c(c1)OCCO2` (stereo not given): the AC50 in assay [1] is 0.949 µM.

As to `CCc1ccc(NC(=O)C2C3CCC(O3)C2C(=O)O)cc1` (stereo not given), in assay [2], the activity change, negative = inhibition was 7.59% (inactive) and -9.7% (inactive).

For the molecule `CC1=NNC(=O)/C1=C\c1cn(-c2ccccc2)nc1-c1ccc(Cl)cc1`, the AC50 in assay [1] is 1.46 µM.
